Data from ChEMBL document CHEMBL1142287, “Anti-Pneumocystis carinii and antiplasmodial activities of primaquine-derived imidazolidin-4-ones” (Bioorg Med Chem Lett, 2008).

How the values were obtained:
Pneumocystis carinii = experiment: Antimicrobial activity against Pneumocystis carinii assessed as ATP levels after 72 hrs by luciferase assay; format: functional, organism-based
How it was run: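 P. carinii organism preparations screened before use for microbial contamination, ATP content, karyotype and host cell content. Compounds incubated with organisms for 72 h, then ATP measured as relative light units. Each concentration tested in triplicate wells and averaged, with triplicate runs using separate organism isolation batches. Activity averaged from at least three determinations.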

Plasmodium falciparum = experiment: Antiplasmodial activity against chloroquine-resistant Plasmodium falciparum W2; format: functional, organism-based
How it was run: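 Parasite development assay against P. falciparum W2, run by the authors' earlier method. Values in μM, each the average of at least three determinations.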

[1] = Half life of hydrolysis in buffer at pH 7.4; format: ADME
How it was run: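 Hydrolytic stability followed in pH 7.4 buffer at 37 °C; half-life derived from the decay.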

Row | Structure (SMILES) | IC50 (Pneumocystis carinii; Pneumocystis carinii, 72 h) [µM] | IC50 (Plasmodium falciparum) [µM] | half-life [1] [h] | IC50 (Pneumocystis carinii) [µM]
1 | COc1cc(NC(C)CCCN2C(=O)[C@H](Cc3ccccc3)NC2(C)C)c2ncccc2c1 (some centres not stated) | 32 | > 50 |  | 
2 | COc1cc(NC(C)CCCN2C(=O)[C@H](C(C)C)NC23CCCCCC3)c2ncccc2c1 (some centres not stated) | 6 | 8.89 | > 240 | 
3 | COc1cc(NC(C)CCCN2C(=O)[C@H](C(C)C)NC23CCCCC3)c2ncccc2c1 (some centres not stated) | 26 | > 50 |  | 
4 | COc1cc(NC(C)CCCN2C(=O)[C@H](C(C)C)NC23CCCC3)c2ncccc2c1 (some centres not stated) | 23 | > 50 |  | 
5 | COc1cc(NC(C)CCCN2C(=O)[C@H](Cc3ccccc3)NC23CCCC3)c2ncccc2c1 (some centres not stated) | 12 | > 50 |  | 
6 | COc1cc(NC(C)CCCN2C(=O)[C@H](C)NC2(C)C)c2ncccc2c1 (some centres not stated) | 226 | > 50 |  | 
7 | COc1cc(NC(C)CCCN2C(=O)[C@H](CC(C)C)NC23CCCCCC3)c2ncccc2c1 (some centres not stated) | 4.1 | 2.63 |  | 
8 | COc1cc(NC(C)CCCN2C(=O)[C@H](C)NC23CCC(C)CC3)c2ncccc2c1 (some centres not stated) | 23 |  |  | 
9 | COc1cc(NC(C)CCCN2C(=O)CNC23CCCCC3)c2ncccc2c1 (configuration not stated) | 43 | > 50 |  | 
10 | COc1cc(NC(C)CCCN2C(=O)[C@H](C)NC23CCCCCC3)c2ncccc2c1 (some centres not stated) | 1.9 | 2.42 |  | 
11 | COc1cc(NC(C)CCCN2C(=O)CNC2(C)C)c2ncccc2c1 (configuration not stated) | 23 | 9.08 |  | 
12 | COc1cc(NC(C)CCCN2C(=O)[C@H](C(C)C)NC2(C)C)c2ncccc2c1 (some centres not stated) | 40 | > 50 |  | 
13 | COc1cc(NC(C)CCCN2C(=O)C(Cc3ccccc3)NC2c2ccccc2C)c2ncccc2c1 (stereo in doubt; 2m1) |  |  |  | 21
14 | COc1cc(NC(C)CCCN2C(=O)C(Cc3ccccc3)NC2c2ccccc2C)c2ncccc2c1 (stereo in doubt; 2m2) | 13 |  |  | 
15 | COc1cc(NC(C)CCCN)c2ncccc2c1 (configuration not stated) [PRIMAQUINE] | 2.5 |  |  | 
